Structures are written as SMILES.

One test addresses T1, Adenosine receptor A1 (Rattus norvegicus, UniProt P25099).
T1 sequence (P25099 whole entry): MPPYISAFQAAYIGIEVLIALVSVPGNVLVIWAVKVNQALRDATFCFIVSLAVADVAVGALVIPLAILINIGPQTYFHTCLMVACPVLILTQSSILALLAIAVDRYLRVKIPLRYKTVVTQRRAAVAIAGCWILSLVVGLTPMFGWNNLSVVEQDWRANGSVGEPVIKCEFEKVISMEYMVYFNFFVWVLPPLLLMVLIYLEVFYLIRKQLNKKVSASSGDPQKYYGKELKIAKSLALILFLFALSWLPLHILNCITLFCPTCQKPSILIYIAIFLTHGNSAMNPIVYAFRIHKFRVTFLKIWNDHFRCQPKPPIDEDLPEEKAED
Kind of test: Displacement of [3H]CHA from Adenosine A1 receptor in rat brain homogenates. Format: tissue-based.

Test [1] deals with Adenosine receptors; A1 & A3 (Rattus norvegicus) (UniProt P25099+P28647). Kind of test: Selectivity, ratio between A1 receptor binding affinity / A3 receptor binding affinity. Format: protein assay.
The target of test [2] is Adenosine receptor A2a and A3 (Rattus norvegicus) (UniProt P30543+P28647). Briefly: Selectivity, ratio between A2A receptor binding affinity / A3 receptor binding affinity. Format: protein assay.
Sequence of Adenosine receptor A2a and A3 (Rattus norvegicus) (P30543 whole entry, looked up, one chain of several): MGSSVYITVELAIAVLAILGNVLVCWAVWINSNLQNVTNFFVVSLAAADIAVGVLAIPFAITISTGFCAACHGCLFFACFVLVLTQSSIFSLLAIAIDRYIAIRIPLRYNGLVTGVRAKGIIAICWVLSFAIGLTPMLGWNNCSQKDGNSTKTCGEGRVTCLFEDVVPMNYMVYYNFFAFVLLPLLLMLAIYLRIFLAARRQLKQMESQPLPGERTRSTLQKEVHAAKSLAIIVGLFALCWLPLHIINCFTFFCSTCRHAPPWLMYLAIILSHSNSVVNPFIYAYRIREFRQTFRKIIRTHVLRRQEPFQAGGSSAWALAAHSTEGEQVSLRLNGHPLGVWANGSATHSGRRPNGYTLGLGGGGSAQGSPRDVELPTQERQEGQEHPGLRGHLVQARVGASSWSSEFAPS
The next test deals with Adenosine receptor A2a (Rattus norvegicus, UniProt P30543). Briefly: Displacement of [3H]-CGS- 21680 from Adenosine A2A receptor in rat striatal homogenates. In short, it runs like this: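 Rat striatal homogenates labelled with [3H]CGS 21680 for A2A; IC50 by probit analysis over at least six concentrations, Ki via Cheng-Prusoff using Kd 18.5 nM; n = 3-4, Ki ± SEM in nM.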
Sequence of Adenosine receptor A2a (P30543 whole entry): as the sequence (P30543 whole entry, looked up, one chain of several) above
A general note: In a radioligand displacement assay an active substance lowers the binding of a labelled ligand.

A further test deals with T2, Adenosine receptor A3 (Rattus norvegicus, UniProt P28647).
T2 sequence (P28647 whole entry): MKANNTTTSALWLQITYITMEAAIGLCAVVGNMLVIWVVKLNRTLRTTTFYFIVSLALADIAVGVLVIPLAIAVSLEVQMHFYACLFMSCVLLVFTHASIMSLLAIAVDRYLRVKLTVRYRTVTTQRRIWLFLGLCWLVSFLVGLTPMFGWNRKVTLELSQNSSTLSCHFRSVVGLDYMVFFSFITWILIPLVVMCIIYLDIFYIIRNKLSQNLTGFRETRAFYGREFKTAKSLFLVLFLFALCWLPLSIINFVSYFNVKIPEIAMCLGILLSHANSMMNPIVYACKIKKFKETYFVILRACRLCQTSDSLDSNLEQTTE
Kind of test: Displacement of [125I]AB-MECA from cloned rat Adenosine A3 receptor in stably transfected CHO cells. Format: cell-based. The procedure, abridged:
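Membranes from CHO cells stably expressing rat A3 receptor, labelled with [125I]AB-MECA; IC50 by probit analysis from at least six concentrations, converted to Ki by Cheng-Prusoff with Kd 1.48 nM; n = 3, Ki ± SEM in nM.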

For `CCNC(=O)[C@H]1O[C@@H](n2cnc3c(NC(=O)Nc4ccc(C)cc4)ncnc32)[C@H](O)[C@@H]1O`, the Ki at Adenosine receptor A1 came to 124 nM; at Adenosine receptor A2a, 351 nM; on Adenosine receptor A3, 32.3 nM. Also, the Selectivity in test [1] is 3.8; in test [2], 11.
In the same order, the values of `CCNC(=O)[C@H]1O[C@@H](n2cnc3c(NC(=O)Nc4ccccc4I)ncnc32)[C@H](O)[C@@H]1O` are 179 nM, 440 nM, 32 nM, 5.6 and 14.
The corresponding values for `CNC(=O)[C@H]1O[C@@H](n2cnc3c(NC(=O)Nc4cccc(Cl)c4)ncnc32)[C@H](O)[C@@H]1O` are 550 nM, 6700 nM, 115 nM, 4.8 and 58.
The corresponding values for `CCNC(=O)[C@H]1OC(n2cnc3c(NC(=O)Nc4cccc(C(F)(F)F)c4)ncnc32)[C@H](O)[C@@H]1O` (some centres undefined) are 700 nM, 2300 nM, 77 nM, 9.1 and 30.
`CCNC(=O)[C@H]1O[C@@H](n2cnc3c(NC(=O)Nc4ccccc4F)ncnc32)[C@H](O)[C@@H]1O`: the values for the Ki on Adenosine receptor A1, at Adenosine receptor A2a and on Adenosine receptor A3 were 77 nM, 528 nM and 34 nM, respectively. In addition, the Selectivity in test [1] worked out at 2.2; in test [2], 15.
In the same order, the values of `CCNC(=O)[C@H]1O[C@@H](n2cnc3c(NC(=O)NC(C)(C)C)ncnc32)[C@H](O)[C@@H]1O` are 1440 nM, 3670 nM, 1930 nM, 0.75 and 1.9.
As to `CCNC(=O)[C@H]1O[C@@H](n2cnc3c(NC(=O)Nc4ccccc4OC)ncnc32)[C@H](O)[C@@H]1O`, the Ki at Adenosine receptor A1 is 73 nM; at Adenosine receptor A2a, 1160 nM; on Adenosine receptor A3, 30 nM. Besides, the Selectivity turned out to be 2.4 in test [1] and 38 in test [2].
Consider `CCNC(=O)[C@H]1O[C@@H](n2cnc3c(NC(=O)Nc4cccc(I)c4)ncnc32)[C@H](O)[C@@H]1O`, for which the Selectivity in test [1] came out at 0.5; in test [2], 130. The figures for the Ki at Adenosine receptor A2a and on Adenosine receptor A3 were 3940 nM and 30 nM, respectively.
On to `CCNC(=O)[C@H]1O[C@@H](n2cnc3c(NC(=O)Nc4ccc(OC)cc4)ncnc32)[C@H](O)[C@@H]1O`, for which the figures for the Ki at Adenosine receptor A1, on Adenosine receptor A2a and at Adenosine receptor A3 were 33 nM, 3360 nM and 6.6 nM, respectively. Further, the Selectivity in test [1] was found to be 4.9; in test [2] it was 510.
The corresponding values for `CCNC(=O)[C@H]1O[C@@H](n2cnc3c(NC(=O)Nc4ccc(I)cc4)ncnc32)[C@H](O)[C@@H]1O` are 64 nM, 561 nM, 101 nM, 0.6 and 5.6.
In the same order, the values of `CCNC(=O)[C@H]1OC(n2cnc3c(NC(=O)Nc4ccc(C(F)(F)F)cc4)ncnc32)[C@H](O)[C@@H]1O` (some centres undefined) are 739 nM, 4830 nM, 150 nM, 4.9 and 32.
For the compound `CCNC(=O)[C@H]1O[C@@H](n2cnc3c(NC(=O)Nc4cccc(OC)c4)ncnc32)[C@H](O)[C@@H]1O`, the results for the Ki at Adenosine receptor A1, at Adenosine receptor A2a and at Adenosine receptor A3 were 113 nM, 3860 nM and 42 nM, respectively. Besides, the Selectivity in test [1] stood at 2.7; in test [2], 92.
The corresponding values for `CNC(=O)[C@H]1O[C@@H](n2cnc3c(NC(=O)Nc4ccc(OC)cc4)ncnc32)[C@H](O)[C@@H]1O` are 491 nM, 8750 nM, 56 nM, 8.8 and 160.
In the same order, the values of `CCNC(=O)[C@H]1O[C@@H](n2cnc3c(NC(=O)Nc4ccc(F)cc4)ncnc32)[C@H](O)[C@@H]1O` are 85 nM, 1380 nM, 19 nM, 4.4 and 72.
In the same order, the values of `CCNC(=O)[C@H]1O[C@@H](n2cnc3c(NC(=O)Nc4ccc(Cl)cc4)ncnc32)[C@H](O)[C@@H]1O` are 72 nM, 1490 nM, 114 nM, 0.6 and 13.
For the compound `CCNC(=O)[C@H]1O[C@@H](n2cnc3c(NC(=O)Nc4ccccc4C(F)(F)F)ncnc32)[C@H](O)[C@@H]1O`, the Ki turned out to be 384 nM on Adenosine receptor A1, 10000 nM on Adenosine receptor A2a and 54 nM at Adenosine receptor A3. In addition, the Selectivity came to 7.4 in test [1] and 190 in test [2].
In the same order, the values of `CCNC(=O)[C@H]1O[C@@H](n2cnc3c(NC(=O)Nc4ccccc4Cl)ncnc32)[C@H](O)[C@@H]1O` are 111 nM, 1340 nM, 7.4 nM, 15 and 180.
The corresponding values for `CCNC(=O)[C@H]1O[C@@H](n2cnc3c(NC(=O)Nc4cccc(Br)c4)ncnc32)[C@H](O)[C@@H]1O` are 252 nM, 286 nM, 275 nM, 0.9 and 1.
The corresponding values for `CCNC(=O)[C@H]1O[C@@H](n2cnc3c(NC(=O)Nc4ccccc4)ncnc32)[C@H](O)[C@@H]1O` are 110 nM, 5360 nM, 39 nM, 2.8 and 140.
Consider `CCNC(=O)[C@H]1O[C@@H](n2cnc3c(NC(=O)Nc4cccc(F)c4)ncnc32)[C@H](O)[C@@H]1O`, for which the Ki at Adenosine receptor A1 turned out to be 103 nM; at Adenosine receptor A2a, 611 nM; on Adenosine receptor A3, 39 nM. In addition, the Selectivity in test [1] amounted to 2.6; in test [2] it was 16.
In the same order, the values of `CCCCCCCCNC(=O)Nc1ncnc2c1ncn2[C@@H]1O[C@H](C(=O)NCC)[C@@H](O)[C@H]1O` are 448 nM, 3070 nM, 326 nM, 1.4 and 9.4.
The corresponding values for `CCNC(=O)[C@H]1O[C@@H](n2cnc3c(NC(=O)Nc4cccc(Cl)c4)ncnc32)[C@H](O)[C@@H]1O` are 45 nM, 420 nM, 4.4 nM, 10 and 96.

For orientation: Ki means a dissociation constant, usually derived from enzyme kinetics or from competition with a known ligand.

The record behind these values is ChEMBL document CHEMBL1129034, “Novel N6-(substituted-phenylcarbamoyl)adenosine-5'-uronamides as potent agonists for A3 adenosine receptors” (J Med Chem, 1996).
